Measurements as given in ChEMBL document CHEMBL1125652, “Kynurenic acid derivatives. Structure-activity relationships for excitatory amino acid antagonism and identification of potent and selective antagonists at the glycine site on the N-methyl-D-aspartate receptor” (J Med Chem, 1991).
Activity calls are given as the source filed them. No cut-off for these calls is given here.

Columns and labels:
[1] = biological target: T1, Glutamate NMDA receptor (Rattus norvegicus) (UniProt P35439+Q00959+Q00960+Q00961+Q62645+Q8VHN2+Q9R1M7); experiment: Apparent dissociation constant of [3H]glycine from N-methyl-D-aspartate glutamate receptor in rat cortical slice preparation expressed as log values.
Summary of the method: (§1)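 Rat cortical slice preparation; test compound antagonism of depolarizations evoked by agonists N-methyl-D-aspartic acid, quisqualic acid or kainic acid, expressed as apparent Kb.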

Glutamate NMDA receptor [2] = experiment: Inhibition of [3H]glycine binding to glycine site of N-methyl-D-aspartate glutamate receptor in rat cortical membranes; type: cell membranes, Membrane
[3] = biological target: T2, Glutamate receptor ionotropic, AMPA (Rattus norvegicus) (UniProt P19491+P19492+P19493+P19490); experiment: Apparent dissociation constant of [3H]AMPA from Quisqualate receptor was determined in rat cortical slice preparation at 100 uM; Inactive; summary of the method: as §1
[4] = biological target: T1, Glutamate NMDA receptor (Rattus norvegicus); experiment: Apparent dissociation constant of [3H]-glycine from N-methyl-D-aspartate glutamate receptor in rat cortical slice preparation at 100 uM; Inactive; summary of the method: as §1
[5] = biological target: T3, Glutamate receptor ionotropic, kainate (Rattus norvegicus) (UniProt P22756+Q01812+P42260+P42264+Q63273); experiment: Apparent dissociation constant of [3H]kainate from ionotropic glutamate receptor kainate of rat cortical slice at 100 uM; Inactive; type: protein-complex assay; summary of the method: as §1
[6] = biological target: T3, Glutamate receptor ionotropic, kainate (Rattus norvegicus); experiment: Apparent dissociation constant of [3H]kainate from Ionotropic glutamate receptor ionotropic kainate was determined in rat cortical slice preparation; summary of the method: as §1
[7] = biological target: T2, Glutamate receptor ionotropic, AMPA (Rattus norvegicus); experiment: Apparent dissociation constant of [3H]-AMPA from Quisqualate receptor of rat cortical slice at 30 uM; Inactive; type: protein-complex assay; summary of the method: as §1
[8] = biological target: T1, Glutamate NMDA receptor (Rattus norvegicus); experiment: Apparent dissociation constant of [3H]-glycine from N-methyl-D-aspartate glutamate receptor in rat cortical slice at 30 uM; Inactive; summary of the method: as §1
[9] = biological target: T2, Glutamate receptor ionotropic, AMPA (Rattus norvegicus); experiment: Apparent dissociation constant of [3H]AMPA from quisqualate receptor of rat cortical slices; type: protein-complex assay; summary of the method: as §1
[10] = biological target: Glutamate receptor ionotropic, AMPA (Rattus norvegicus, UniProt P19490+P19491+P19492+P19493); experiment: Inhibition of [3H]-AMPA binding to AMPA receptor of rat cortical membrane
[11] = biological target: Glutamate receptor ionotropic, kainate; experiment: Inhibition of [3H]-kainic acid binding to kainate receptor of rat cortical membrane
Glutamate NMDA receptor [12] = experiment: Inhibition of [3H]-glutamate binding to N-methyl-D-aspartate glutamate receptor of rat cortical membranes; type: cell membranes, Membrane
Glutamate NMDA receptor [13] = experiment: Inhibition of [3H]glycine binding to N-methyl-D-aspartate glutamate receptor of rat cortical membranes; type: cell membranes, Membrane
Summary of the method: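 [3H]Glycine radioligand binding to rat cortical membranes. IC50 is the concentration inhibiting 50% of specific binding, taken from at least two experiments and given as the mean of two to four determinations (geometric mean).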

[14] = biological target: T1, Glutamate NMDA receptor (Rattus norvegicus); experiment: Apparent dissociation constant of [3H]glycine from N-methyl-D-aspartate glutamate receptor of rat cortical slices; type: protein-complex assay
Summary of the method: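 Antagonism of NMDA-induced depolarizations in a rat cortical slice preparation, where endogenous glycine is present at supersaturating levels. Apparent Kb was obtained from dose ratios, with a dose ratio under 2 at a stated concentration reported as ">". Kb values are means of at least three experiments.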

[15] = biological target: T3, Glutamate receptor ionotropic, kainate (Rattus norvegicus); experiment: Apparent dissociation constant for [3H]kainate from Ionotropic glutamate receptor kainate of rat cortical slices; type: protein-complex assay
Summary of the method: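 Functional antagonism of kainate-induced depolarizations in rat cortical slices. Apparent Kb was obtained from dose ratios, with a dose ratio under 2 at a stated concentration reported as ">". Kb values are means of at least three experiments.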

| Structure (SMILES) | -Log 1/Kb [1] | IC50 (Glutamate NMDA receptor [2]) [µM] | Kb [6] [µM] | further results |
| --- | --- | --- | --- | --- |
| O=C(O)c1cc(O)c2c(Br)cccc2n1 | 4.7 |  |  |  |
| O=C(O)c1cc(O)c2cccc(Cl)c2n1 |  | > 100 |  | Kb [3]: inactive; Kb [4]: inactive; Kb [5]: inactive |
| Cc1cc2[nH]c(=O)c(=O)n(C)c2cc1C |  | 6.6 | 47 |  |
| CCc1cc(Br)c2c(O)cc(C(=O)O)nc2c1 | 4.72 | 3.2 |  |  |
| O=C(O)c1cc(O)c2ccc(C(F)(F)F)cc2n1 | 3.52 |  |  |  |
| Cc1cc2c(cc1C)n(C)c(=O)c(=O)n2C |  | > 100 |  |  |
| Cc1ccc2nc(C(=O)O)cc(O)c2c1 |  |  | 59 | Kb [9]: 66 µM; Kb [4]: inactive |
| CCCc1cccc2nc(C(=O)O)cc(O)c12 | 3.4 |  |  |  |
| O=C(O)c1cc(=O)c2ccccc2[nH]1 [TRANSTORINE] |  |  | 89 | IC50 [10]: 101 µM; IC50 [11]: > 1000 µM |
| O=C(O)c1cc(O)c2cc(Cl)ccc2n1 |  | > 100 | 19 | IC50 [10]: 41 µM; IC50 (Glutamate NMDA receptor [12]): > 300 µM; IC50 [11]: > 300 µM |
| O=C(O)C(=O)Nc1cc(Cl)cc(Cl)c1 |  | 6.8 |  | Kb [3]: inactive |
| O=c1[nH]c2cc([N+](=O)[O-])c([N+](=O)[O-])cc2[nH]c1=O [DNQX] |  |  |  | IC50 (Glutamate NMDA receptor [13]): 4.5 µM |
| Cc1cccc2nc(C(=O)O)cc(O)c12 | 4.68 | 2.1 |  |  |
| O=C(O)c1cc(O)c2c(F)cccc2n1 | 4.39 |  |  |  |
| O=C(O)CNc1cc(Cl)cc(Cl)c1 |  | 49 |  | Kb [3]: inactive |
| CC(C)c1ccc2c(O)cc(C(=O)O)nc2c1 |  | > 100 |  |  |
| Cc1ccc2c(O)cc(C(=O)O)nc2c1 | 4.47 | 1.8 |  |  |
| CCc1cc(Cl)c2c(O)cc(C(=O)O)nc2c1 | 4.42 | 4.9 |  |  |
| O=[N+]([O-])c1cc2nc(O)c(O)nc2cc1[N+](=O)[O-] |  |  |  | Kb [14]: 5.3 µM; Kb [15]: 1.29 µM |
| O=C(O)c1cc(O)c2cc(F)ccc2n1 |  |  | 55 | Kb [9]: 48 µM |
| COc1ccc2nc(C(=O)O)cc(O)c2c1 |  |  | 32 | Kb [9]: 87 µM; Kb [4]: inactive |
| O=C(O)c1cc(O)c2c(C(F)(F)F)cc(C(F)(F)F)cc2n1 |  | > 100 |  |  |
| O=C(O)c1cc(O)c2c(Cl)cccc2n1 | 4.43 | 5.2 | > 100 |  |
| CCCc1ccc2c(O)cc(C(=O)O)nc2c1 |  | > 100 |  |  |

| Structure (SMILES) | -Log 1/Kb [1] | IC50 (Glutamate NMDA receptor [2]) [µM] | Kb [6] [µM] | further results |
| --- | --- | --- | --- | --- |
| CCc1ccc2nc(C(=O)O)cc(O)c2c1 |  |  | > 100 | Kb [9]: > 100 µM; Kb [4]: inactive |
| COc1ccc2c(O)cc(C(=O)O)nc2c1 |  | > 100 |  |  |
| O=C(O)c1cc(O)c2cc(Br)ccc2n1 |  |  | 30 | Kb [9]: 28 µM |
| Cc1cc2[nH]c(=O)c(=O)[nH]c2cc1C |  | 2.3 |  |  |
| CCc1ccc2c(O)cc(C(=O)O)nc2c1 | 3.82 | > 100 |  |  |
| O=C(O)c1cc(O)c2ccc(F)cc2n1 | 4.5 |  |  |  |
| O=C(O)c1cc(O)c2ccc(Cl)cc2n1 [7-CHLOROKYNURENIC ACID] | 5.15 | 0.56 | 50 | IC50 [10]: 153 µM; IC50 (Glutamate NMDA receptor [12]): 169 µM; IC50 [11]: > 1000 µM |
| CSc1ccc2nc(C(=O)O)cc(O)c2c1 |  |  | 43 | Kb [9]: 56 µM |
| O=C(O)c1cc(O)c2c(I)cccc2n1 | 5.12 | 0.63 |  |  |
| CCCCc1ccc2c(O)cc(C(=O)O)nc2c1 |  | > 100 |  |  |
| O=C(O)c1cc(O)c2c(Cl)c(Cl)c(Cl)cc2n1 |  | 2.4 | 14 |  |
| O=C(O)c1nc2cc(Cl)ccc2[nH]1 |  | 5.6 |  |  |
| O=c1[nH]c2ccc(Cl)cc2[nH]c1=O |  | 8.4 |  |  |
| C=Cc1cccc2nc(C(=O)O)cc(O)c12 |  | > 100 |  |  |
| O=C(O)c1cc(O)c2ccc(Br)cc2n1 | 5.1 | 0.85 |  |  |
| CCc1cccc2nc(C(=O)O)cc(O)c12 | 5.26 | 4.8 |  |  |
| O=C(O)c1cc(O)c2cc(I)ccc2n1 |  |  | 37 | Kb [9]: 56 µM |
| CSc1ccc2c(O)cc(C(=O)O)nc2c1 | 2.67 |  |  |  |
| O=C(O)c1cc(O)c2ccc(I)cc2n1 | 4.33 | 3.6 |  |  |
| O=C(O)c1cc(O)c2cc(C(F)(F)F)ccc2n1 |  |  | > 100 | Kb [9]: > 100 µM; Kb [4]: inactive |
| Cn1c(C(=O)O)cc(=O)c2c(Cl)cc(Cl)cc21 |  | > 100 |  | Kb [3]: inactive; Kb [4]: inactive; Kb [5]: inactive |
| O=C(O)c1cc(O)c2c(C(F)(F)F)cccc2n1 | 4.46 |  |  |  |
| CCCCc1cccc2nc(C(=O)O)cc(O)c12 | 3.31 | > 100 |  |  |
| COc1cc(C(=O)O)nc2cc(Cl)cc(Cl)c12 |  | 100 |  | Kb [3]: inactive; Kb [4]: inactive; Kb [5]: inactive |

Continued, in another order:

| -Log 1/Kb [1] | IC50 (Glutamate NMDA receptor [2]) [µM] | Kb [6] [µM] | Structure (SMILES) | further results |
| --- | --- | --- | --- | --- |
| 5.8 | 0.086 |  | O=C(O)c1cc(O)c2c(Br)cc(Br)cc2n1 |  |
| 5.05 | 1.2 |  | Cc1cc(I)cc2nc(C(=O)O)cc(O)c12 |  |
|  | 8.3 | 4.6 | O=[N+]([O-])c1ccc2nc(O)c(O)nc2c1 |  |
|  | 56.3 | > 100 | Oc1nc2cccc(Cl)c2nc1O |  |
|  | > 100 | 86 | COc1nc2cc(C)c(C)cc2nc1O | Kb [7]: inactive; Kb [8]: inactive |
|  | 38.6 | > 100 | Oc1nc2ccccc2nc1O |  |
| 6.4 | 0.032 |  | O=C(O)c1cc(O)c2c(I)cc(Cl)cc2n1 |  |
|  | 3.4 | 22 | Oc1nc2cc(Cl)cc(Cl)c2nc1O |  |
| 6 | 0.26 |  | CCc1cc(Cl)cc2nc(C(=O)O)cc(O)c12 |  |
|  | 0.2 | > 30 | O=C(O)c1cc(O)c2c(Cl)cc(Cl)cc2n1 | IC50 (Glutamate NMDA receptor [12]): > 100 µM; IC50 [11]: > 300 µM |
| 5.68 | 0.82 |  | Cc1cc(Br)c2c(O)cc(C(=O)O)nc2c1 |  |
|  | > 100 |  | O=C(O)c1cc(O)c2c([N+](=O)[O-])cc([N+](=O)[O-])cc2n1 |  |
|  | 3.1 | 9 | Oc1nc2cc(Cl)c(Cl)cc2nc1O [2,3-DIHYDROXY-6,7-DICHLOROQUINOXALINE] |  |
| 4.11 |  |  | O=C(O)c1cc(O)c2ccc([N+](=O)[O-])cc2n1 |  |
| 5 | 0.65 |  | O=C(O)c1cc(O)c2c(Cl)cc(I)cc2n1 |  |
| 5.58 | 1.1 |  | Cc1cc(Br)cc2nc(C(=O)O)cc(O)c12 |  |
|  |  | 49 | O=C(O)c1cc(O)c2cc([N+](=O)[O-])ccc2n1 | Kb [9]: 52 µM; Kb [4]: inactive |
| 5.75 | 0.066 |  | CCc1cc(Br)cc2nc(C(=O)O)cc(O)c12 |  |
|  |  | 27 | Cc1cc2nc(O)c(O)nc2cc1C |  |
| 3.58 | > 100 |  | C=Cc1ccc2c(O)cc(C(=O)O)nc2c1 |  |
|  | > 100 |  | COc1nc2cc(C)c(C)cc2nc1OC |  |
| 6 | 0.27 |  | Cc1cc(I)c2c(O)cc(C(=O)O)nc2c1 |  |
| 5.16 | 0.54 |  | Cc1cc(C)c2c(O)cc(C(=O)O)nc2c1 |  |
|  |  | 26 | Oc1nc2ccc(Cl)cc2nc1O |  |
